Source: ChEMBL document CHEMBL1250457, “Elucidation of the topography of the thapsigargin binding site in the sarco-endoplasmic calcium ATPase” (Bioorg Med Chem, 2010)

Molecular target: Sarcoplasmic/endoplasmic reticulum calcium ATPase 1 (Oryctolagus cuniculus, UniProt P04191)
Test: Inhibition of rabbit sarcoplasmic reticulum calcium ATPase by ATP regeneration assay
In short: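 SERCA1a purified from rabbit skeletal muscle SR vesicles with low deoxycholate. Enzyme (1 mg/mL) pre-equilibrated 2.5–6 min with cumulatively added inhibitor (DMSO) in 1 mM EGTA, 1 mM Mg2+, 10 mM Tes pH 7.5, 100 mM KCl. Then diluted to 4 nM at 20 °C into NADH-coupled PK/LDH medium: 0.1 mM Ca2+, 1 mM Mg2+, 5 mM MgATP, 1 mM PEP, 0.15 mM NADH. Rate of A340 decrease.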

Sequence of Sarcoplasmic/endoplasmic reticulum calcium ATPase 1 (P04191 whole entry): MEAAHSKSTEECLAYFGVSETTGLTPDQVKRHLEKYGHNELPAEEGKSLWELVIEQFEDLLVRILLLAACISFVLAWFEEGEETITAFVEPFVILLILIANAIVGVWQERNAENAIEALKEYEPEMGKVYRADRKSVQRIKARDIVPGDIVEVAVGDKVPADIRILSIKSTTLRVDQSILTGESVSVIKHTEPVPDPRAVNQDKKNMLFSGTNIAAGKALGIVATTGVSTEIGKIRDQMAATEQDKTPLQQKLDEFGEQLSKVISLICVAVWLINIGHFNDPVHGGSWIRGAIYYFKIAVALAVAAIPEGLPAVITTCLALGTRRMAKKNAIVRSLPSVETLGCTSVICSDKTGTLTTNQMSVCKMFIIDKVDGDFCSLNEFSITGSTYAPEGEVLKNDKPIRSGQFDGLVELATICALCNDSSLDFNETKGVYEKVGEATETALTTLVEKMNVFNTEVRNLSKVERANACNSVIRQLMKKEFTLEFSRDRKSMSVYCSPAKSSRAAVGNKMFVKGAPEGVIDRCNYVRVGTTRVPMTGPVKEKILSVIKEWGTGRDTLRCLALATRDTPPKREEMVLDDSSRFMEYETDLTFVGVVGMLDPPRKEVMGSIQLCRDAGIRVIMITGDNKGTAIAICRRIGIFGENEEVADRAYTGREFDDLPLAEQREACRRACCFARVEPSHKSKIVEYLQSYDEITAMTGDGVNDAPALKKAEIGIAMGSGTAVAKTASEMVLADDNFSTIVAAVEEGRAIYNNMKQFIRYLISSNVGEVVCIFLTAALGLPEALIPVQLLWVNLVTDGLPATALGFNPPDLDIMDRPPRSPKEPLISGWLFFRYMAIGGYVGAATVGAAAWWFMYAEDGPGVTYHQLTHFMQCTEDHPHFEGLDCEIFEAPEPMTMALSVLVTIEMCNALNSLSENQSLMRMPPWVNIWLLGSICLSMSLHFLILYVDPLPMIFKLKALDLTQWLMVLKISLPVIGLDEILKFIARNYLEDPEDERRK

`CCCCCCCC(=O)O[C@H]1[C@H]2C(=C(C)[C@@H]1O)[C@@H]1OC(=O)[C@@](C)(O)[C@@]1(O)[C@@H](OC(=O)CCC)C[C@]2(C)OC(C)=O` was tested, and the IC50 was > 70 nM.
Work on `C/C=C(/C)C(=O)O[C@H]1C(C)=C2[C@H]([C@@H]1OC(=O)CCCCCCC)[C@@](C)(O)C[C@H](OC(=O)CCC)[C@@]1(O)[C@H]2OC(=O)[C@@]1(C)O` yielded an IC50 of 20 nM.
Work on `CCCCCCCC(=O)O[C@H]1[C@H]2C(=C(C)[C@@H]1OC(=O)Cc1ccc(-c3ccccc3)cc1)[C@@H]1OC(=O)[C@@](C)(O)[C@@]1(O)[C@@H](OC(=O)CCC)C[C@]2(C)OC(C)=O` yielded an IC50 of 18 nM.
In the case of `C/C=C(/C)C(=O)O[C@H]1C(C)=C2[C@H]([C@@H]1OC(=O)CCCCCCC)[C@@](C)(O)C[C@H](OC(=O)CCCCCCC)[C@@]1(O)[C@H]2OC(=O)[C@@]1(C)O`, the IC50 is reported as 20 nM.
With `C/C=C(/C)C(=O)O[C@H]1C(C)=C2[C@H]([C@@H]1OC(=O)CCCCCCC)[C@@](C)(OC(=O)CCC)C[C@@H]1OC(C)(C)O[C@]3(C)C(=O)O[C@@H]2[C@]13OC(=O)CCC` the IC50 was > 70 nM.
With `C/C=C(/C)C(=O)O[C@H]1C(C)=C2[C@H]([C@@H]1OC(=O)CCCCCCC)[C@@](C)(OC(=O)CCC)C[C@H](OC(=O)CCC)[C@@]1(O)[C@H]2OC(=O)[C@@]1(C)OC(=O)CCC` the IC50 was 11.1 nM.
For `C/C=C(/C)C(=O)O[C@H]1C(C)=C2[C@H]([C@@H]1OC(=O)CCCCCCC)[C@@](C)(OC(=O)c1ccc(-c3ccccc3)cc1)C[C@H](OC(=O)CCC)[C@@]1(O)[C@H]2OC(=O)[C@@]1(C)O`, the IC50 was > 70 nM.
Work on `CCCCCCCC(=O)O[C@H]1[C@H]2C(=C(C)[C@@H]1OC(=O)c1cccc(C)c1)[C@@H]1OC(=O)[C@@](C)(O)[C@@]1(O)[C@@H](OC(=O)CCC)C[C@]2(C)OC(C)=O` yielded an IC50 of 9 nM.
Compound `CCCCCCCC(=O)O[C@H]1[C@H]2C(=C(C)[C@@H]1OC(=O)c1ccccc1-c1ccccc1)[C@@H]1OC(=O)[C@@](C)(O)[C@@]1(O)[C@@H](OC(=O)CCC)C[C@]2(C)OC(C)=O` has an IC50 of 3 nM.
Compound `CCCCCCCC(=O)O[C@H]1[C@H]2C(=C(C)[C@@H]1OC(=O)c1ccc(C)cc1)[C@@H]1OC(=O)[C@@](C)(O)[C@@]1(O)[C@@H](OC(=O)CCC)C[C@]2(C)OC(C)=O` has an IC50 of 44 nM.
`C/C=C(/C)C(=O)O[C@H]1C(C)=C2[C@H]([C@@H]1OC(=O)CCCCCCC)[C@@](C)(OC(C)=O)C[C@H](OC(=O)CCC)[C@@]1(O)[C@H]2OC(=O)[C@@]1(C)O` [THAPSIGARGIN] was tested, and the IC50 was 0.2 nM.
`C/C=C(/C)C(=O)O[C@H]1C(C)=C2[C@H]([C@@H]1OC(=O)CCCCCCC)[C@@](C)(OC(=O)CCC)C[C@H](OC(=O)CCC)[C@@]1(O)[C@H]2OC(=O)[C@@]1(C)O` showed an IC50 of 2.5 nM.
`CCCCCCCC(=O)O[C@H]1[C@H]2C(=C(C)[C@@H]1OC(=O)c1ccccc1)[C@@H]1OC(=O)[C@@](C)(O)[C@@]1(O)[C@@H](OC(=O)CCC)C[C@]2(C)OC(C)=O` showed an IC50 of 0.8 nM.
With `C/C=C(/C)C(=O)O[C@H]1C(C)=C2[C@H]([C@@H]1OC(=O)CCCCCCC)[C@@](C)(OC(=O)CCC)C[C@@H]1OC(C)(C)O[C@]3(C)C(=O)O[C@@H]2[C@]13O` the IC50 was 19 nM.
`C/C=C(/C)C(=O)O[C@H]1C(C)=C2[C@H]([C@@H]1OC(=O)CCCCCCC)[C@@](C)(OC(=O)Cc1ccc(-c3ccccc3)cc1)C[C@H](OC(=O)CCC)[C@@]1(O)[C@H]2OC(=O)[C@@]1(C)O` showed an IC50 of 27 nM.
Compound `C/C=C(/C)C(=O)O[C@H]1C(C)=C2[C@H]([C@@H]1OC(=O)CCCCCCC)[C@@](C)(OC(C)=O)C[C@H](O)[C@@]1(O)[C@H]2OC(=O)[C@@]1(C)O` [DEBUTANOYLTHAPSIGARGIN] has an IC50 of 10 nM.
With `C/C=C(/C)C(=O)O[C@H]1C(C)=C2[C@H]([C@@H]1OC(=O)CCCCCCC)[C@@](C)(OC(=O)c1ccccc1)C[C@H](OC(=O)CCC)[C@@]1(O)[C@H]2OC(=O)[C@@]1(C)O` the IC50 was 15.6 nM.
In the case of `CCCCCCCC(=O)O[C@H]1[C@H]2C(=C(C)[C@@H]1OC(=O)c1ccc(-c3ccccc3)cc1)[C@@H]1OC(=O)[C@@](C)(O)[C@@]1(O)[C@@H](OC(=O)CCC)C[C@]2(C)OC(C)=O`, the IC50 is reported as > 70 nM.
`C/C=C(/C)C(=O)O[C@H]1C(C)=C2[C@H]([C@@H]1OC(=O)c1ccccc1)[C@@](C)(OC(C)=O)C[C@H](OC(=O)CCC)[C@@]1(O)[C@H]2OC(=O)[C@@]1(C)O` gave an IC50 of 1.6 nM.
`C/C=C(/C)C(=O)O[C@H]1C(C)=C2[C@H]([C@@H]1OC(=O)CCCCCCC)[C@@](C)(OC(=O)CCCCCCC)C[C@H](OC(=O)CCC)[C@@]1(O)[C@H]2OC(=O)[C@@]1(C)O` was tested, and the IC50 was 16 nM.
